Results from ChEMBL document CHEMBL1806449, “A class of Trp-Trp-AA-OBzl: Synthesis, in vitro anti-proliferation/in vivo anti-tumor evaluation, intercalation-mechanism investigation and 3D QSAR analysis” (Eur J Med Chem, 2011).
Peptide text beside a SMILES is read from it. * marks the point of attachment. OBn = c1ccc(CO*)cc1

How the values were obtained:
Mus musculus [1] = test: Toxicity in ICR mouse xenografted with mouse S180 cells assessed as increase in body weight at 8.9 umol/kg; assay type: organism-based, CCRF S-180; conditions: in vivo
Outline: (§1)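 S180-bearing male ICR mice (10–12 weeks; 1×10^7 cells s.c. right oxter; 12 per group), daily i.p. 8.9 µmol/kg for seven days starting 24 h after implantation; NS, cytarabine and doxorubicin controls; liver, brain, kidney weights, spleen index and body-weight gain recorded.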

[2] = Acute toxicity in ip dosed ICR mouse assessed as lethal dose; assay type: organism-based; conditions: in vivo
Outline: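 Male ICR mice, 24 weeks old, got a single i.p. injection of 500 mg/kg in 0.2 ml NS (normal saline). They were watched for 7 days for neurotoxic behaviour (tremor, twitch, jumping, tetanus, supination) and for death.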

CCRF S-180 [3] = test: Antitumor activity against mouse S180 cells xenografted in ICR mouse assessed as tumor growth inhibition at 8.9 umol/kg, ip administered 1 day after tumor inoculation qd for 7 days; assay type: functional; conditions: CCRF S-180, ip, read-out: GI
Outline: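 Male ICR mice 10–12 weeks; S180 from ascites serially transplanted weekly; 1×10^7 viable cells in 0.2 ml NS implanted s.c. at right oxter; 24 h later randomized (10 per group); daily i.p. 8.9, 0.89 or 0.089 µmol/kg/day in 0.2 ml NS, 7 days; NS and cytarabine controls; sacrificed 24 h after last dose; inhibition % = [1−(Tw/Cw)]×100.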

HepG2 = test: Antiproliferative activity against human HepG2 cells after 48 hrs by MTT assay; assay type: functional, cell-based; conditions: HepG2, 48 h
H22 = test: Antiproliferative activity against mouse H22 cells after 48 hrs by MTT assay; assay type: functional, cell-based; conditions: H22, 48 h
Mus musculus [4] = test: Acute toxicity in ICR mouse assessed as jumping at 500 mg/kg, ip administered qd for 7 days; assay type: organism-based; design: dose 500 mg/kg, route intraperitoneal; conditions: in vivo, 168 h
Mus musculus [5] = test: Acute toxicity in ICR mouse assessed as supination at 500 mg/kg, ip administered qd for 7 days; assay type: organism-based; design: dose 500 mg/kg, route intraperitoneal; conditions: in vivo, 168 h
Mus musculus [6] = test: Toxicity in ICR mouse xenografted with mouse S180 cells assessed as effect on brain weight at 8.9 umol/kg; assay type: organism-based, CCRF S-180; conditions: in vivo; outline: as §1
CCRF S-180 [7] = test: Antiproliferative activity against mouse S180 cells after 48 hrs by MTT assay; assay type: functional, cell-based; conditions: CCRF S-180, 48 h
Mus musculus [8] = test: Acute toxicity in ICR mouse assessed as tetanus at 500 mg/kg, ip administered qd for 7 days; assay type: organism-based; design: dose 500 mg/kg, route intraperitoneal; conditions: in vivo, 168 h
Mus musculus [9] = test: Toxicity in ICR mouse xenografted with mouse S180 cells assessed as increase in spleen index at 8.9 umol/kg; assay type: organism-based, CCRF S-180; conditions: in vivo; outline: as §1
Mus musculus [10] = test: Acute toxicity in ICR mouse assessed as apparent changes in any organ at 500 mg/kg, ip administered qd for 7 days; assay type: organism-based; design: dose 500 mg/kg, route intraperitoneal; conditions: in vivo, 168 h
B16 = test: Antiproliferative activity against mouse B16 cells after 48 hrs by MTT assay; assay type: functional, cell-based; conditions: B16, 48 h
Mus musculus [11] = test: Acute toxicity in ICR mouse assessed as twitch at 500 mg/kg, ip administered qd for 7 days; assay type: organism-based; design: dose 500 mg/kg, route intraperitoneal; conditions: in vivo, 168 h
Mus musculus [12] = test: Acute toxicity in ICR mouse assessed as mortality at 500 mg/kg, ip administered qd for 7 days; assay type: organism-based; design: dose 500 mg/kg, route intraperitoneal; conditions: in vivo, 168 h
Mus musculus [13] = test: Toxicity in ICR mouse xenografted with mouse S180 cells assessed as effect on kidney weight at 8.9 umol/kg; assay type: organism-based, CCRF S-180; conditions: in vivo; outline: as §1
K562 = test: Antiproliferative activity against human K562 cells after 48 hrs by MTT assay; assay type: functional, cell-based; conditions: K562, 48 h
Mus musculus [14] = test: Acute toxicity in ICR mouse assessed as tremors at 500 mg/kg, ip administered qd for 7 days; assay type: organism-based; design: dose 500 mg/kg, route intraperitoneal; conditions: in vivo, 168 h
Mus musculus [15] = test: Toxicity in ICR mouse xenografted with mouse S180 cells assessed as effect on liver weight at 8.9 umol/kg; assay type: organism-based, CCRF S-180; conditions: in vivo; outline: as §1

Row | Structure (SMILES) | Activity (Mus musculus [1]) [g] | LD50 [2] [mg/kg] | inhibition in vivo at 8.9 µmol/kg (CCRF S-180 [3]) [%] | IC50 (HepG2) [µM] | IC50 (H22) [µM] | Activity (Mus musculus [4]) | Activity (Mus musculus [5]) | Activity (Mus musculus [6]) [g] | IC50 (CCRF S-180 [7]) [µM] | Activity (Mus musculus [8]) | Activity (Mus musculus [9]) | Activity (Mus musculus [10]) | IC50 (B16) [µM] | Activity (Mus musculus [11]) | Activity (Mus musculus [12]) | Activity (Mus musculus [13]) [g] | IC50 (K562) [µM] | Activity (Mus musculus [14]) | Activity (Mus musculus [15]) [g]
1 | C[C@H](NC(=O)[C@H](Cc1c[nH]c2ccccc12)NC(=O)[C@@H](N)Cc1c[nH]c2ccccc12)C(=O)OCc1ccccc1 (H-Trp-Trp-Ala-OBn) | 9.5 | > 500 | 50 | 20.1 | 20.8 | Non-toxic | Non-toxic | 0.27 | 18.5 | Non-toxic | 7.59 | Non-toxic | 23 | Non-toxic | Non-toxic | 0.16 | 18.4 | Non-toxic | 1.77
2 | NC(=O)C[C@H](NC(=O)[C@H](Cc1c[nH]c2ccccc12)NC(=O)[C@@H](N)Cc1c[nH]c2ccccc12)C(=O)OCc1ccccc1 (H-Trp-Trp-Asn-OBn) | 9.96 | > 500 | 50.6 | 17.9 | 18.7 | Non-toxic | Non-toxic | 0.27 | 15.5 | Non-toxic | 7.81 | Non-toxic | 21.3 | Non-toxic | Non-toxic | 0.16 | 16.3 | Non-toxic | 1.82
3 | NC(=O)CC[C@H](NC(=O)[C@H](Cc1c[nH]c2ccccc12)NC(=O)[C@@H](N)Cc1c[nH]c2ccccc12)C(=O)OCc1ccccc1 (H-Trp-Trp-Gln-OBn) | 9.89 | > 500 | 72 | 10.2 | 10.7 | Non-toxic | Non-toxic | 0.27 | 8.74 | Non-toxic | 7.96 | Non-toxic | 12 | Non-toxic | Non-toxic | 0.16 | 8.86 | Non-toxic | 1.81
4 | N[C@@H](Cc1c[nH]c2ccccc12)C(=O)N[C@@H](Cc1c[nH]c2ccccc12)C(=O)N[C@@H](CCC(=O)O)C(=O)OCc1ccccc1 (H-Trp-Trp-Glu-OBn) | 9.94 | > 500 | 55.3 | 21 | 13.7 | Non-toxic | Non-toxic | 0.27 | 13.4 | Non-toxic | 7.92 | Non-toxic | 20.8 | Non-toxic | Non-toxic | 0.17 | 11 | Non-toxic | 1.86
5 | N[C@@H](Cc1c[nH]c2ccccc12)C(=O)N[C@@H](Cc1c[nH]c2ccccc12)C(=O)NCC(=O)OCc1ccccc1 (H-Trp-Trp-Gly-OBn) | 9.77 | > 500 | 56.6 | 17.8 | 22.4 | Non-toxic | Non-toxic | 0.27 | 19.5 | Non-toxic | 8.11 | Non-toxic | 24.3 | Non-toxic | Non-toxic | 0.16 | 16.2 | Non-toxic | 1.8
6 | N[C@@H](Cc1c[nH]c2ccccc12)C(=O)N[C@@H](Cc1c[nH]c2ccccc12)C(=O)N[C@@H](Cc1cnc[nH]1)C(=O)OCc1ccccc1 (H-Trp-Trp-His-OBn) | 10.04 | > 500 | 30.7 | 27.3 | 27 | Non-toxic | Non-toxic | 0.28 | 26.5 | Non-toxic | 8.34 | Non-toxic | 31.7 | Non-toxic | Non-toxic | 0.16 | 25.3 | Non-toxic | 1.78
7 | CC[C@H](C)[C@H](NC(=O)[C@H](Cc1c[nH]c2ccccc12)NC(=O)[C@@H](N)Cc1c[nH]c2ccccc12)C(=O)OCc1ccccc1 (H-Trp-Trp-Ile-OBn) | 9.8 | > 500 | 51.5 | 22.2 | 21.7 | Non-toxic | Non-toxic | 0.28 | 19.2 | Non-toxic | 8.12 | Non-toxic | 25.9 | Non-toxic | Non-toxic | 0.17 | 19.4 | Non-toxic | 1.85
8 | CC(C)C[C@H](NC(=O)[C@H](Cc1c[nH]c2ccccc12)NC(=O)[C@@H](N)Cc1c[nH]c2ccccc12)C(=O)OCc1ccccc1 (H-Trp-Trp-Leu-OBn) | 8.4 |  | 3.29 | 123 | 121 |  |  | 0.26 | 118 |  | 7.45 |  | 124 |  |  | 0.16 | 116 |  | 1.7
9 | CSCC[C@H](NC(=O)[C@H](Cc1c[nH]c2ccccc12)NC(=O)[C@@H](N)Cc1c[nH]c2ccccc12)C(=O)OCc1ccccc1 (H-Trp-Trp-Met-OBn) | 8.93 | > 500 | 16.9 | 52.7 | 49.1 | Non-toxic | Non-toxic | 0.28 | 49.1 | Non-toxic | 7.69 | Non-toxic | 65.4 | Non-toxic | Non-toxic | 0.16 | 41.6 | Non-toxic | 1.74
10 | N[C@@H](Cc1c[nH]c2ccccc12)C(=O)N[C@@H](Cc1c[nH]c2ccccc12)C(=O)N[C@@H](Cc1ccccc1)C(=O)OCc1ccccc1 (H-Trp-Trp-Phe-OBn) | 9.86 | > 500 | 56.7 | 16.8 | 17.4 | Non-toxic | Non-toxic | 0.28 | 14.5 | Non-toxic | 7.96 | Non-toxic | 19.3 | Non-toxic | Non-toxic | 0.16 | 14.9 | Non-toxic | 1.89
11 | N[C@@H](Cc1c[nH]c2ccccc12)C(=O)N[C@@H](Cc1c[nH]c2ccccc12)C(=O)N[C@@H](Cc1c[nH]c2ccccc12)C(=O)OCc1ccccc1 (H-Trp-Trp-Trp-OBn) | 8.71 |  | 19.1 | 154 | 98.1 |  |  | 0.29 | 115 |  | 7.75 |  | 157 |  |  | 0.16 | 125 |  | 1.78
